The data set concerns MS2 coat protein. As to the kind of experiment: apparent Kd, MS2 coat protein; higher = weaker binding; RNA-MaP array; FMN 200 µM where present. In short, it runs like this:
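In 100 mM Tris-HCl pH 7.5, 80 mM KCl, 4 mM MgCl2, BSA, DTT, yeast tRNA and Tween-20, SNAP-549-labelled MS2 coat protein was titrated from 0.7 or 1.5 nM, doubling to 3 µM, over designs transcribed by stalled E. coli RNA polymerase on Illumina sequencing-chip clusters. This was done first without ligand, then with ligand held constant. After green signal was normalised to red-channel RNA signal and control-cluster median Fmax, the apparent Kd was taken as the median of filtered per-cluster binding-curve fits.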

The mark [1] stands for this setting: designed as: ON switch for flavin mononucleotide, no ligand.
Setting [2] is: ligand present: flavin mononucleotide, designed as: ON switch for flavin mononucleotide.
Setting [3] is: designed as: OFF switch for flavin mononucleotide, no ligand.
Setting [4] is: ligand present: flavin mononucleotide, designed as: OFF switch for flavin mononucleotide.

The values below come from the EternaBench riboswitch data.

For “UGGUACAUGGGAGGAUAUCCUCAAGAGACAUGAGGAUCACCCAUGUAUUAUAUGCCUCAUGGCAUGGAGAAGGCCCAUGUACCU”, the apparent Kd (commonly the concentration giving half-maximal binding under the conditions of the assay) runs as follows: under setting [1], 179 nM; under setting [2], 153 nM.
In the case of “CCUUUAUUUUCAGGAUAUCCGUUUAGGUAGAUAACAUGAGGAUCACCCAUGUCCAUGUUGUAAGUGGAGAAGGGAAAGAGUGGG”, the “apparent Kd” value is, setting by setting: under setting [1], 182 nM; under setting [2], 120 nM.
For “UGAACUAUGUAGAAGGCCCUCAUGAAAAUGAAGGGAGGAUAUACAUGAGGAUCACCCAUGUGAAGAGCAAGAGGGUUUAACAGA”, the “apparent Kd” value turned out to be 149 nM under setting [3] and 172 nM under setting [4].
For “AAGACAAAUGUAGGAUAUGCGUGGCGAAGCUAUGCAGAAGGACAUGAGGAUCACCCAUGUCUUAGCGUCUGCGUACAGAUGCUA” the same measures were 16.7 nM and 20.9 nM.
For “GAGCGAAAGCUCAAUGUCGAUAGCAGAAGGACAUGAAAACGUGAAAACACAUGAGGAUCACCCAUGUAGGAUAUGCUAUCGACU” the same measures were 57.1 nM and 745 nM.
For “ACUAGAUGAGGAUAUACACAUUUUAGUGUUCCUCUAGAUUAACAUGAGGAUCACCCAUGUAGAAGGCAUCAUUA”, in that order: 59.7 nM and 218 nM.
As for “AGUGGGUGUGAUAAAUAGUGGAAGUAGGAUAUGGGCUUACAUGAGGAUCACCCAUGUAUACAGCGCCAGAAGGACUGGACUGUA”, the “apparent Kd” value was found to be 75.3 nM under setting [1] and 34.6 nM under setting [2].
In the case of “AGCUAGUCAGGAUAUACGAACAUGUCAAAAGACGUGAAAGGACAUGAGGAUCACCCAUGUAGAAGGGACUAGCA”, the “apparent Kd” value under setting [3] turned out to be 21.4 nM and the “apparent Kd” value under setting [4] is 46.9 nM.
For “GAGUUAGAGGGAGGAUAUUGAGAUAGGACACUACGAGAAGGCUUAUAAUAGAUAAACAUGAGGAUCACCCAUGUCAUGUAAUGG”, in that order: 48.7 nM and 29.1 nM.
For “UAUGUAUUCGUAGGAUAUCCGUUAAAACCGUGUGGAGAAGGACGAACAUGAGGAUCACCCAUGUAUCAUGGUGUAGACAAUUUU” the same measures were 170 nM and 460 nM.
For “CGACACAUGAGGGUCUCCCAUGACAUGAGGAUCACCCAUGUGCAGGAUAUACGUGUGAUGGUAUAGUAGAAGGGCACUCUAUGU”, in that order: 41.6 nM and 58 nM.
As for “UCUGCCGCCGUGAGGAUAUGCCCAAAAAAACGCGGGCAGAAGGCACAUGAGGAUCACCCAUGUCCCGCGGUUUU”, the “apparent Kd” value under setting [3] amounted to 19.5 nM and the “apparent Kd” value under setting [4] came to 34.1 nM.
Take “CAUUUGUGAGGAUAUCAGGUGUGCUAGCGUACUGGUACAUCUGAGAAGGCACAUGAGGAUCACCCAUGUUUCUU”: under setting [4], the “apparent Kd” value worked out at 43.3 nM.
Turning to “GUGUAGUCAGGAUAUACAUAGGAAGAGAAGAGAAGAGAAGUACAUGAGGAUCACCCAUGUAGAAGGGACAGUGU”, the “apparent Kd” value was 24.3 nM under setting [3] and 25.1 nM under setting [4].
For “CUUCUCAGAGUCAGGAUAUAGUCGAAAGGGCUAGACUAGAAGGGACAUGAGGAUCACCCAUGUAAAAUAUCAAA”, in that order: 19.2 nM and 29.8 nM.
For “GUACAGUAGUGAGGAUAUACGAGAUCGAUAGAUCGGCGAUCCAAUUAUACAUGAGGAUCACCCAUGUAGAAGGCACUUCUGUAC” the same measures were 8.37 nM and 66.9 nM.
For “CUGCUAAUAGGAUAUGCUAGGGAGGCUUCACGUUAGCAGGAACAUGAGGAUCACCCAUGUAGAAGGAUUGUAGA”, in that order: 30.2 nM and 21.2 nM.
For “GCGGUCAACGUAGGAUAUCUUCAGCCACAGCACAUUGCUGUACAUGAGGAUCACCCAUGUCCUGGAGAGAAGGACGGACGGCAG”, the “apparent Kd” value runs as follows: under setting [1], 179 nM; under setting [2], 35.3 nM.
“CAGAAGUCAGGAUAUGCAUGGCGGGACUUGCGUCGUGGCGUGCAGAAGGGACAUGAGGAUCACCCAUGUGGAGU”: the “apparent Kd” value runs as follows: under setting [3], 173 nM; under setting [4], 251 nM.
With “GCUGUCGCGUGAGGAUAUGGUCGGCUUUGCUGACCAGAAGGCAUGUCAAUAGACAUGAGGAUCACCCAUGUGGUUAGGGCGGCU”, the “apparent Kd” value under setting [1] stood at 1020 nM and the “apparent Kd” value under setting [2] worked out at 134 nM.
For the sequence “AGUACUACAGGAUAUACAUGAGUGAUACUCAUAUCCCUACUACAUGAGGAUCACCCAUGUAGAAGGGUAGUACA”, the “apparent Kd” value by setting is: under setting [3], 11.7 nM; under setting [4], 10.1 nM.
For the sequence “GCCAUCGCAUGAGGAUAUGCUCGGGUUUCCCGAGCAGAAGGCAUGUAAUAAGACAUGAGGAUCACCCAUGUAGUUAAGAUGGCA”, the “apparent Kd” value is, setting by setting: under setting [1], 7.48 nM; under setting [2], 5.3 nM.
As to “CGAGUUUUUGAGAAGGCAUAUUAUAAUAGUGUCCAUGUUUACAUGAGGAUCACCCAUGUUUAGUAUGAGGAUAUCAGUAUGUCG”, the “apparent Kd” value amounted to 8.01 nM under setting [3] and 11.1 nM under setting [4].
For “GUUAAGUGAGGAUAUGGUGAGUAGUGCCAGAGCGCUGCUCACCAGAAGGCACAUGAGGAUCACCCAUGUAUAGC”, in that order: 15.7 nM and 31.5 nM.
For “UUAGCAACAUGAGGAUCACCCAUGUAGGAUAUCGCUAUUGUAAUCAUGAAACAUGAUUACAAUAGCGAGAAGGACAUAUGCUGG”, in that order: 22.4 nM and 19.5 nM.
For “ACAUAAAUUCGAGGAUAUCGGUGAUAUAAUUUACGAGAAGGCGAUAAUUGUUAUAAACUUAUAGACAUGAGGAUCACCCAUGUA”, the “apparent Kd” value is, setting by setting: under setting [1], 32.1 nM; under setting [2], 31.9 nM.
In the case of “AACUGGUGUGAGAAGGGACGUAUCUCCAUGAGGGCAGGGCUAUUAGAGAAGUCAGGAUAUCACAUGAGGAUCACCCAUGUGACG”, the “apparent Kd” value is, setting by setting: under setting [3], 8.33 nM; under setting [4], 9.02 nM.
For “CCUCCACAUGAGGAUCACCCAUGUCAGGAUAUCGCGCGCGCGUUUUCGGUCUUUCGCGCGAGAAGGGACGACUG”, in that order: 34.4 nM and 54.5 nM.
For “GCCCGUGCGGAGGAUAUUGAUAUCCCAGUCUAUCAAGAAGGCUGCACAUGAGGAUCACCCAUGUGACCUGUGCU”, in that order: 18.8 nM and 51.7 nM.
Regarding “AGGAUGCGUGCAGGAUAUCGAGUCGGGAUGGCUCGCGUGGUGUGCCACAUGAGGAUCACCCAUGUCGAGAAGGGCAGGCGGCGC”, the “apparent Kd” value under setting [3] was 535 nM and the “apparent Kd” value under setting [4] is 256 nM.
For “ACUAGUUGGUAAGGAUAUCCUACACUGUUCUGACCCGUGCAAGCUACAUGAGGAUCACCCAUGUGGGAGAAGGUGCGUCAACGC” the same measures were 15.3 nM and 15.9 nM.
On to “UACAUUUAACAGAAGGCGUUUAUAUAUAACUUACGAGGAUAUGUAUAACAUGAGGAUCACCCAUGUAACAUGGAGAGAAUAUCU”, for which the “apparent Kd” value is, setting by setting: under setting [1], 43.1 nM; under setting [2], 26.6 nM.
Consider “UUCCAGCUUGUCAGGAUAUACUUAGGGUAAUCAGAGUAGAAGGGACAUGAGGAUCACCCAUGUGACGCUUGAGC”, for which the “apparent Kd” value came out at 65.2 nM under setting [3] and 118 nM under setting [4].
For “UGUCGGAGCAGAGGAUAUACAUGAGGAUCACCCAUGUAAAUGGAAGAAGACUGGAAACAGUCAAUGUAGAAGGCUGCUCCGACA” the same measures were 125 nM and 694 nM.
For “UUGAAGUCAUCAGGAUAUAGUAUAAAAGACAUAUAUUUUUUCAAACAUGAGGAUCACCCAUGUCGCUAGAAGGGAUUAUAGAUU” the same measures were 47.3 nM and 41.3 nM.
For “UUAACUCAUGUAGGAUAUGCAUGGCGAAGCUACGCAGAAGGACAUGAGGAUCACCCAUGUUCUAGCGUCUGGAAACAGAUGCAA”, in that order: 67.9 nM and 359 nM.
“UGUCGGAGCAGAGGAUAUUACAUGAGGAUCACCCAUGUAUGAACCAAUAGCUGGAAGCAGCAAUGUAAGAAGGCUGCUCCGACA”: the “apparent Kd” value is 12.2 nM under setting [3] and 137 nM under setting [4].
With “AAGUAGAUCCGAGGAUAUACAAUCUGGAAACGGUACAUGAGGAUCACCCAUGUAGAAGGCGGAUCUACAGGUACUAAAGUACCA”, the “apparent Kd” value runs as follows: under setting [3], 7.4 nM; under setting [4], 16.4 nM.
For “GGUACUCAAAGAGUACCAAUACGAACAUGAGGAUCACCCAUGUAGGAUAUGCUACUCAAAGAGUAGCAGAAGGACAUGUCCCUA” the same measures were 13.1 nM and 35.2 nM.
For “ACCAUUUACUAGUUUUCUAUACAUGAGGAUCACCCAUGUUUUUAGGAUAUCAGCGUGAAACACGCUGAGAAGGAAGAACAUUCG” the same measures were 22.6 nM and 31.2 nM.
For “UUUUAACAUGAGGAUCACCCAUGUGAGGAUAUCGUAUUUUUUAUUAAUAUUAAUAAAACGAGAAGGCACAUUUU”, in that order: 95.5 nM and 97.3 nM.
For “GUCAUGUAAGGAUAUCUUACAUGUGACUUCGGUCACUGUCGAGAGAAGGUACAUGAGGAUCACCCAUGUUCGAC”, the “apparent Kd” value reads like this: under setting [3], 17.3 nM; under setting [4], 24 nM.
On to “UCGACCAGCGCCAGUCGAACAUGAGGAUCACCCAUGUACUCCAGAAGGCCGCCCAAGUACGGAGUGGAGGAUAUGGAAGUUCUC”, for which the “apparent Kd” value under setting [1] turned out to be 47.3 nM and the “apparent Kd” value under setting [2] was 26.3 nM.
“AAAAAAAAAAGACAGGAUAUCCAAAAAAAAACAUGAGGAUCACCCAUGUAAAAAAAAAAAAAGUGGGAGAAGGGUCAAAAAAAAAA”: the “apparent Kd” value under setting [1] amounted to 57.7 nM and the “apparent Kd” value under setting [2] is 23.2 nM.
For the sequence “CCUCACAGAGGAUAUACGUCCACUGAACCCAUGAGGUUGCCACAUGAGGAUCACCCAUGUAGAAGGCUGUGCUG”, the “apparent Kd” value under setting [3] was determined as 20.1 nM and the “apparent Kd” value under setting [4] turned out to be 42.9 nM.
For “CCCACGAAAGUCGAACGAUGAUGGAGAAGGACUAUAACAUGACAUGAGGAUCACCCAUGUGCCAAGUAGGAUAUCCAUCAUGGG” the same measures were 5.97 nM and 5.34 nM.
In the case of “CGAUGAGGUGUGAGGAUAUCGUGUUCGAAAGAACGUGAGAAGGCACAUGAGGAUCACCCAUGUGAACCUUGUCG”, the “apparent Kd” value by setting is: under setting [3], 16.9 nM; under setting [4], 18.8 nM.
For “GUCAGCUCGUGAGGAUAUACAACACUGCUUCGGCAGUGUAUUAAGAUCACAUGAGGAUCACCCAUGUAGAAGGCACGAGCGGAU” the same measures were 14.4 nM and 244 nM.
